IC50, Activity and MIC data for 7 compounds are collected here from ChEMBL document CHEMBL1287727, “Structure and biological evaluation of novel cytotoxic sterol glycosides from the marine red alga Peyssonnelia sp” (Bioorg Med Chem, 2010).

One may read the IC50 as the midpoint of a concentration-inhibition curve. A low value points to inhibition by little substance. Usually MIC stands for the least concentration at which growth counts as inhibited. The low end stands for greater potency, the high end for weaker potency.

≈ marks a conversion by molar mass, not a printed value. Calls of active or inactive are those of the source. The calls are words filed in the database; no cut-off is given here.

Assay [1] in a line: Cytotoxicity against human LNCaP-FGC cells after 72 hrs by MTS assay. It counts as functional, cell-based. The following applies: LNCaP-Clone-FGC. On the technique in general: Formazan colour is commonly taken as a measure of viable cells.
A further assay concerns MDA-MB-468. In words: Cytotoxicity against human MDA-MB-468 cells after 72 hrs by MTS assay. It counts as functional, cell-based. The following applies: MDA-MB-468, 72 h.
In the next assay the test system is HCT-116. The assay is described as follows: Cytotoxicity against human HCT116 cells after 72 hrs by MTS assay. It counts as functional, cell-based. The following applies: HCT-116, 72 h.
A further assay concerns DU-4475. The assay is described as follows: Cytotoxicity against human DU4475 cells after 72 hrs by MTS assay. Format: functional, cell-based. The following applies: DU-4475, 72 h.
For a further assay, the system named is MDA-MB-231. The assay is described as follows: Cytotoxicity against human MDA-MB-231 cells after 72 hrs by MTS assay. It counts as functional, cell-based. The following applies: MDA-MB-231, 72 h.
A further assay concerns PC-3. In words: Cytotoxicity against human PC3 cells after 72 hrs by MTS assay. Format: functional, cell-based. The following applies: PC-3, 72 h.
Another assay concerns DU-145. In words: Cytotoxicity against human DU145 cells after 72 hrs by MTS assay. Format: functional, cell-based. The following applies: DU-145, 72 h.
In another assay the test system is A549. The assay is described as follows: Cytotoxicity against human A549 cells after 72 hrs by MTS assay. Format: functional, cell-based. The following applies: A549, 72 h.
The next assay concerns BT-549. The assay is described as follows: Cytotoxicity against human BT549 cells after 72 hrs by MTS assay. The following applies: BT-549, 72 h. It counts as functional, cell-based.
The nature of assay [2]: Cytotoxicity against human A2780DDP cells after 72 hrs by MTS assay. It counts as functional, cell-based.
Another assay deals with CCRF-CEM. In words: Cytotoxicity against human CCRF-CEM cells after 72 hrs by MTS assay. Format: functional, cell-based.
Another assay relates to Enterococcus faecium. The assay is described as follows: Antibacterial activity against vancomycin-resistant Enterococcus faecium ATCC 700221. It counts as functional.
A further assay concerns Candida albicans. In words: Antifungal activity against amphotericin-resistant Candida albicans ATCC 90873. It counts as functional.
Assay [3] is described as follows: Cell cycle arrest in human A2780DDP cells at 10 uM after 24 hrs using propidium iodine staining by flow cytometry. Format: functional, cell-based. The procedure, abridged: (§1)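 A2780/DDP-S ovarian cancer cells were treated at 1.0, 3.0 and 10 µM for 24 or 48 h. DNA was stained with propidium iodide and cell-cycle distribution was analysed by flow cytometry.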
(A flow cytometer gives signals particle by particle.)

Assay [4] can be described thus: Cell cycle arrest in human A2780DDP cells at 10 uM after 48 hrs using propidium iodine staining by flow cytometry. Format: functional, cell-based. The procedure, abridged:
as §1

A further assay concerns Plasmodium falciparum. In words: Antimalarial activity against Plasmodium falciparum. It counts as functional, organism-based. The method in brief:
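Parasite proliferation was read out with a SYBR Green-based assay.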

The species named for assay [5] is Homo sapiens. In words: Induction of apoptosis in human A2780DDP cells assessed as PARP cleavage at 10 uM after 24 hrs by flow cytometry. Format: functional, cell-based. The method in brief: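 A2780/DDP-S ovarian cancer cells were exposed at 1.0, 3.0 and 10 µM for 24 or 48 h. Apoptosis was scored by flow cytometry as the presence of cleaved PARP, a marker of caspase activation.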

Assay [6] is filed under the species Homo sapiens. In words: Induction of apoptosis in human A2780DDP cells assessed as PARP cleavage at 10 uM after 48 hrs by flow cytometry. Format: functional, cell-based.
Assay [7] deals with Mycobacterium tuberculosis. In words: Antimicrobial activity against Mycobacterium tuberculosis H37Rv by microplate alamar blue assay. It counts as functional, organism-based. The procedure, abridged:
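M. tuberculosis H37Rv (ATCC 27294) tested by microplate alamar blue assay.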
A general note: Alamar Blue is a resazurin reagent that responds to reducing activity.

A further assay relates to Staphylococcus aureus. The assay is described as follows: Antibacterial activity against methicillin-resistant Staphylococcus aureus ATCC 33591. It counts as functional.

On to `CC(C)CCC[C@@H](C)[C@H]1CC[C@H]2[C@@H]3CCC4=CC(=O)CC[C@]4(C)[C@H]3CC[C@]12C` [4-CHOLESTEN 3-ONE], for which the concentration for half-maximal inhibition (IC50) is 5.96 µM in assay [1]; 6.09 µM with MDA-MB-468; 9.58 µM with HCT-116; 6.74 µM with DU-4475; 13.5 µM with MDA-MB-231; above 25 µM in the assay with PC-3. Also, the IC50 in the assay with DU-145 was determined as 20.3 µM.

On to `CC(C)CCC[C@@H](C)[C@H]1CC[C@H]2[C@@H]3CCC4=CC(=O)CC[C@]4(CO)[C@H]3CC[C@]12C`, for which the IC50 in [1] was 15.6 µM; in the assay on MDA-MB-468 it was 3.99 µM; in the assay with HCT-116, 20.9 µM; in the assay with DU-4475, 1 µM; in the assay on MDA-MB-231, 22.3 µM; with PC-3 it was 1.96 µM. In the assay on DU-145, this compound showed an IC50 of 5.05 µM.

In the case of `CC(C)CCC[C@@H](C)[C@H]1CC[C@H]2[C@@H]3CCC4=C[C@@H](O)CC[C@]4(CO[C@@H]4O[C@H](CO)[C@@H](O)[C@H](O)[C@H]4O)[C@H]3CC[C@]12C`, the IC50 is 24.2 µM in [1]; 6.69 µM in the assay with MDA-MB-468; above 25 µM in the assay with A549; 11.9 µM in the assay on BT-549; above 25 µM with HCT-116; 6.09 µM with DU-4475. Besides, the IC50 in assay [2] is above 25 µM; with MDA-MB-231, 16.9 µM; in the assay on PC-3, above 25 µM; in the assay with CCRF-CEM, 9.82 µM; in the assay on DU-145, above 25 µM.

In the case of `CC(C)CCC[C@@H](C)[C@H]1CC[C@H]2[C@@H]3CCC4=CC(=O)CC[C@]4(CO[C@@H]4O[C@H](CO)[C@@H](O)[C@H](O)[C@H]4O)[C@H]3CC[C@]12C`, the IC50 in assay [1] is 3.4 µM; in the assay on MDA-MB-468, 0.86 µM; with A549, 0.93 µM; in the assay on BT-549, 1.26 µM; in the assay with HCT-116, 3.13 µM; in the assay on DU-4475, 1.29 µM. Besides, the concentration for half-maximal inhibition (IC50) was above 40 µM with Plasmodium falciparum; 1.39 µM in assay [2]; 1.27 µM with MDA-MB-231; 3.44 µM in the assay on PC-3; 1.97 µM with CCRF-CEM; above 40 µM in assay [7]. Further, the midpoint of inhibition in the assay on DU-145, the IC50, lay at 1.31 µM. Also, the Activity in the assay with Enterococcus faecium stood at 6.3 µg/mL. This compound registered an MIC in the assay with Candida albicans of 25 µg/mL (≈ 44.4 µM). Moreover, the outcome (in assay [3]; in [4]; in the assay listed under Homo sapiens [5]; in the assay filed under Homo sapiens [6]) was inactive.

Regarding `CC(C)CCC[C@@H](C)[C@H]1CC[C@H]2[C@@H]3CCC4=C[C@@H](O)CC[C@]4(C)[C@H]3CC[C@]12C`, the IC50 (in [1]; in the assay on MDA-MB-468; in the assay on HCT-116; with DU-4475; with MDA-MB-231; with PC-3) was above 25 µM each time. The compound also displayed an IC50 with DU-145 above 25 µM.

On to `CC(=O)N[C@H]1[C@H](OC[C@]23CC[C@H](O)C=C2CC[C@@H]2[C@@H]3CC[C@]3(C)[C@@H]([C@H](C)CCCC(C)C)CC[C@@H]23)O[C@H](CO)[C@@H](O)[C@@H]1O`, for which the IC50 in assay [1] is 21.4 µM; with MDA-MB-468, 7.13 µM; with A549, above 25 µM; in the assay on BT-549, 10.1 µM; with HCT-116 it was above 25 µM; with DU-4475 it was 6.12 µM. For the same compound, the IC50 is 8.98 µM in assay [2]; 10.2 µM in the assay with MDA-MB-231; 9.61 µM in the assay with PC-3; 10.7 µM in the assay on CCRF-CEM; above 25 µM in the assay with DU-145.

In the case of `CC(=O)N[C@H]1[C@H](OC[C@]23CCC(=O)C=C2CC[C@@H]2[C@@H]3CC[C@]3(C)[C@@H]([C@H](C)CCCC(C)C)CC[C@@H]23)O[C@H](CO)[C@@H](O)[C@@H]1O`, the IC50 in assay [1] stood at 1.48 µM; with MDA-MB-468, 0.71 µM; in the assay with A549 it was 0.97 µM; in the assay with BT-549, 1.24 µM; with HCT-116, 2.23 µM; in the assay with DU-4475, 2.44 µM. Moreover, the concentration for half-maximal inhibition (IC50) in the assay on Plasmodium falciparum is above 40 µM; in [2], 1.35 µM; with MDA-MB-231, 1.01 µM; in the assay with PC-3, 2.4 µM; in the assay on CCRF-CEM, 1.45 µM; in assay [7], above 40 µM. This compound showed an IC50 with DU-145 of 1.35 µM. Further, the Activity was determined as 12.5 µg/mL in the assay with Enterococcus faecium and 3.1 µg/mL in the assay on Staphylococcus aureus. The MIC against Candida albicans came out at 25 µg/mL (≈ 41.4 µM). Further, the result (in assay [3]; in assay [4]; in the assay filed under Homo sapiens [6]) was inactive.
